Laboratory results as given in ChEMBL document CHEMBL2375209, “Fungal ABC transporter-associated activity of isoflavonoids from the root extract of Dalea formosa” (2013).
≈ marks a conversion by molar mass, not a printed value. Calls of active or inactive are those of the source. The calls are words filed in the database; no cut-off is given here.

What was measured:
Type in all cases: functional
[1] = test system: Candida albicans; assay: Antifungal activity against wild type Candida albicans CCM 8320 after 46 to 50 hrs by broth microdilution assay
Summary of the method: (§1)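 CLSI M27-A broth microdilution in MOPS-buffered (pH 7) RPMI 1640. Samples added from DMSO stocks (solvent ≤1.2%, matched in controls), serially diluted before inoculation. Growth read as OD550 plus visual inspection at 24 and 48 h. MIC = lowest concentration inhibiting growth ≥80% vs drug-free control; three independent measurements.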

[2] = test system: Nakaseomyces glabratus; assay: Antifungal activity against wild type Candida glabrata CCM 8270 after 46 to 50 hrs by broth microdilution assay; summary of the method: as §1
[3] = test system: Saccharomyces cerevisiae; assay: Antifungal activity against PDR1/PDR3 deficient Saccharomyces cerevisiae after 24 to 48 hrs by microdilution assay
Summary of the method: (§2)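 96-well microdilution; samples added from DMSO stocks (solvent ≤1.2%, matched in controls), serially diluted before inoculation; trifluoperazine, ketoconazole and fluconazole as positive controls. Growth read as OD550 plus visual inspection at 24 and 48 h. MIC = lowest concentration giving ≥80% growth inhibition vs drug-free control; values observed in three independent measurements.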

[4] = test system: Saccharomyces cerevisiae; assay: Antifungal activity against PDR5/SNQ2/YOR1 deficient Saccharomyces cerevisiae expressing PDR1 to 3 allele after 24 to 48 hrs by microdilution assay; summary of the method: as §2
[5] = test system: Saccharomyces cerevisiae; assay: Antifungal activity against wild type Saccharomyces cerevisiae after 24 to 48 hrs by microdilution assay; summary of the method: as §2
[6] = test system: Saccharomyces cerevisiae; assay: Antifungal activity against PDR5/SNQ2/YOR1 deficient Saccharomyces cerevisiae expressing PDR1 to 3 allele and heterologously overproduced Cdr1p gene after 24 to 48 hrs by microdilution; summary of the method: as §2
[7] = test system: Saccharomyces cerevisiae; assay: Antifungal activity against PDR5/SNQ2/YOR1 deficient Saccharomyces cerevisiae after 24 to 48 hrs by microdilution assay; summary of the method: as §2

In the case of `COc1ccc(C[C@H]2OC(=O)C=C2c2ccc(O)cc2O)cc1`, the MIC [1] is reported as “inactive” and the MIC [2] is reported as 244 µg/mL (≈ 781 µM).

An MIC [3] of 1.9 µg/mL (≈ 5.16 µM), an MIC [1] of 15 µg/mL (≈ 40.7 µM) and an MIC [4] of 1.9 µg/mL (≈ 5.16 µM) were found for `COc1ccc(C2COc3cc(O)cc(O)c3C2=O)c2c1C=CC(C)(C)O2` (racemic) in this work. It also gave an MIC [5] of 7.6 µg/mL (≈ 20.6 µM), an MIC [6] of 244 µg/mL (≈ 662 µM) and an MIC [7] of 1.9 µg/mL (≈ 5.16 µM). The MIC [2] was 7.6 µg/mL (≈ 20.6 µM).

An MIC [3] of 3.8 µg/mL (≈ 10.7 µM), an MIC [4] of 3.8 µg/mL (≈ 10.7 µM) and an MIC [5] of 15.2 µg/mL (≈ 42.6 µM) were found for `COc1ccc([C@H]2COc3c(ccc(O)c3O)C2)c(O)c1CC=C(C)C` in this work. It also gave an MIC [6] of 30.5 µg/mL (≈ 85.6 µM) and an MIC [7] of 3.8 µg/mL (≈ 10.7 µM).

An MIC [3] of 0.95 µg/mL (≈ 2.24 µM), an MIC [4] of 0.95 µg/mL (≈ 2.24 µM) and an MIC [5] of 15.2 µg/mL (≈ 35.8 µM) were found for `C=CC(C)(C)c1cc(C2COc3cc(O)c(CC=C(C)C)c(O)c3C2=O)c(O)cc1O` (racemic) in this work. It also gave an MIC [6] of over 244 µg/mL and an MIC [7] of 0.95 µg/mL (≈ 2.24 µM).

An MIC [3] of 3.8 µg/mL (≈ 10.3 µM), an MIC [4] of 3.8 µg/mL (≈ 10.3 µM) and an MIC [5] of 15.2 µg/mL (≈ 41 µM) were found for `C=CC(C)(C)c1cc([C@@H]2COc3c(ccc(O)c3O)C2)c(OC)cc1OC` in this work. For the same molecule, the MIC [6] was 61 µg/mL (≈ 165 µM) and the MIC [7] was 3.8 µg/mL (≈ 10.3 µM).

An MIC [3] of 15.2 µg/mL (≈ 42.9 µM), an MIC [1] of 61 µg/mL (≈ 172 µM) and an MIC [4] of 30.5 µg/mL (≈ 86.1 µM) were found for `COc1ccc([C@H]2COc3c(ccc(O)c3O)C2)c2c1C=CC(C)(C)O2` in this work. It also gave an MIC [5] of 30.5 µg/mL (≈ 86.1 µM), an MIC [6] of 244 µg/mL (≈ 688 µM) and an MIC [7] of 30.5 µg/mL (≈ 86.1 µM). It also gave an MIC [2] of 30.5 µg/mL (≈ 86.1 µM).

In the case of `COc1ccc2c(c1CC=C(C)C)O[C@@H]1c3ccc(O)cc3OC[C@H]21` [ENT-SANDWICENSIN], the MIC [3] is reported as 3.8 µg/mL (≈ 11.2 µM), the MIC [1] is reported as “inactive” and the MIC [4] is reported as 1.9 µg/mL (≈ 5.61 µM). It also gave an MIC [5] of 30.5 µg/mL (≈ 90.1 µM), an MIC [6] of over 244 µg/mL and an MIC [7] of 1.9 µg/mL (≈ 5.61 µM). The MIC [2] was 30.5 µg/mL (≈ 90.1 µM).

In the case of `C=CC(C)(C)c1cc([C@]2(O)COc3cc(O)c(CC=C(C)C)c(O)c3C2=O)c(O)cc1O`, the MIC [3] is reported as 15.2 µg/mL (≈ 34.5 µM), the MIC [1] is reported as “inactive” and the MIC [4] is reported as 3.8 µg/mL (≈ 8.63 µM). The MIC [5] was 61 µg/mL (≈ 138 µM), the MIC [6] was 244 µg/mL (≈ 554 µM) and the MIC [7] was 3.8 µg/mL (≈ 8.63 µM). For the same molecule, the MIC [2] was 122 µg/mL (≈ 277 µM).
